These results are taken from ChEMBL document CHEMBL4196122, “Design, Synthesis, and Biological Evaluation of Allosteric Effectors That Enhance CO Release from Carboxyhemoglobin” (ACS Med Chem Lett, 2018).

For series [1], the target named is T1, Hemoglobin HbA (Homo sapiens) (UniProt P69905+P68871). Nature of the series: Binding affinity to hemoglobin (unknown origin) assessed as increase in release of carbon monooxide from carboxyhemoglobin by measuring half life of carboxyhemoglobin at 20:1 compound/Hb tetramer ratio incubated for 1 hr measured every 15 mins for 90 mins (reference value: 80 +/- 0.3 min). In kind it is protein-complex assay.
T1 sequence (P68871 2-147 partner limits assumed): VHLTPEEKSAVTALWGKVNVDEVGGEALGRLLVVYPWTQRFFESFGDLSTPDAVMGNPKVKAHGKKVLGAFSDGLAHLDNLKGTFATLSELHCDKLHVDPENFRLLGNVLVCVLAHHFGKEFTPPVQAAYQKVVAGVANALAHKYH
T1 sequence (P69905 2-142 limits assumed): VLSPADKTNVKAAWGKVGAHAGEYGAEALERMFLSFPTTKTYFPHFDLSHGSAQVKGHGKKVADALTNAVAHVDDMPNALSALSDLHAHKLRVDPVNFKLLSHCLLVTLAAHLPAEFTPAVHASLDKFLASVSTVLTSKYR

Series [2] has as its target T1, Hemoglobin HbA (Homo sapiens). Description: Binding affinity to hemoglobin (unknown origin) assessed as increase in release of carbon monooxide from carboxyhemoglobin by measuring half life of carboxyhemoglobin at 5:1 compound/Hb tetramer ratio incubated for 1 hr measured every 15 mins for 90 mins (reference value: 80 +/- 0.3 min). Format: protein-complex assay.
Series [3] can be described thus: Hemolytic activity against human RBC assessed as fraction of extracellular Hb level at 1 mM after 1 hr relative to total Hb level. Format: ADME, cell-based, Erythrocyte. The settings on record: red blood cells (erythrocytes), read-out: Activity. A digest of the protocol: (§1)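 Human red blood cells (50 µM Hb) incubated with compound at 1 mM in 0.1 vol % DMSO. Read-out is extracellular Hb as a fraction of total Hb. "-" denotes less than 1% of total Hb released.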

Series [4] is described as follows: Aqueous solubility of the compound in DMSO/[…] solution at 2.5 mM. In kind it is physicochemical. The note with it: 2500 µM. The gist of the method:
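Compound made up at 2.5 mM in DPBS containing 1 vol% DMSO. Scored by visual inspection of the solution: "+" if no aggregates or crystals are seen, "-" if aggregates or crystals appear.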

The nature of series [5]: (§2) Hemolytic activity against human RBC assessed as increase in fraction of extracellular Hb level at 1 mM after 1 hr. Format: ADME, cell-based, Erythrocyte. The settings on record: red blood cells (erythrocytes), read-out: Activity. A digest of the protocol:
as §1

For another series, the system named is Erythrocyte. The series is described as §2. In kind it is ADME, cell-based. The settings on record: erythrocyte, 1 h, 1000 µM. A digest of the protocol: as §1
Series [6] concerns the target T1, Hemoglobin HbA (Homo sapiens). Description: Binding affinity to hemoglobin (unknown origin) assessed as partial oxygen pressure at which 50% of Hb is oxygenated (reference value: 17 +/- 0.3 mmHg). Format: protein-complex assay.

Structures are written as SMILES.

For the molecule `Cc1cc(C)cc(C(=O)N[C@H](Cc2ccc(-c3ccc(CN(C)C)o3)cc2)C(=O)N[C@@H](Cc2c[nH]c3ccccc23)C(=O)O)c1`, the T1/2 in series [1] is 1.12 h; in series [2], 1.2 h. The hemolysis at 1 h, 1000 µM in series [3] was below 1%. For the same molecule, the solubility entry in series [4] is “Insoluble”.
Take `Cc1cc(C)cc(C(=O)N[C@H](Cc2ccc(-c3ccco3)cc2)C(=O)N[C@@H](Cc2c[nH]c3ccccc23)C(=O)O)c1`: the values for the T1/2 in series [1] and in series [2] were 1 h and 1.18 h, respectively. Besides, the hemolysis at 1 h, 1000 µM in series [5] was 1 to 2%. Also, the solubility result in series [4] was “Insoluble”.
For `Cc1cc(C)cc(C(=O)N[C@H](Cc2ccc(-c3c(CO)noc3C)cc2)C(=O)N[C@@H](Cc2c[nH]c3ccccc23)C(=O)O)c1`, the T1/2 in series [1] came to 1.08 h; in series [2], 1.17 h. The hemolysis at 1 h, 1000 µM in series [3] was below 1%. In addition, in series [4], the solubility result is on record as “Soluble”.
For the molecule `Cc1cc(C)cc(C(=O)N[C@H](Cc2ccc(-c3c(C)noc3C)cc2)C(=O)N[C@@H](Cc2c[nH]c3ccccc23)C(=O)O)c1`, the T1/2 in series [1] stood at 0.95 h; in series [2], 1.2 h. Besides, in series [3], the hemolysis at 1 h, 1000 µM is below 1%. In addition, the solubility entry in series [4] is listed as “Insoluble”.
On to `Cc1cc(C)cc(C(=O)N(C)[C@H](Cc2ccc(-c3ccccc3)cc2)C(=O)N[C@@H](Cc2c[nH]c3ccccc23)C(=O)O)c1`, for which the T1/2 in series [2] was 1.15 h. The Activity entry in the series on Erythrocyte was “Toxic”; in series [6] it was 19 mmHg. The solubility result in series [4] is given as “Insoluble”.
Turning to `Cc1cc(C)cc(C(=O)N[C@H](Cc2ccccc2)C(=O)N[C@@H](Cc2c[nH]c3ccccc23)C(=O)O)c1`, the T1/2 in series [1] was 1.05 h. In addition, in series [3], the hemolysis at 1 h, 1000 µM is below 1%. The solubility entry in series [4] was “Insoluble”.
Regarding `Cc1cc(C)cc(C(=O)N[C@H](Cc2ccc(-c3cnn(C)c3)cc2)C(=O)N[C@@H](Cc2c[nH]c3ccccc23)C(=O)O)c1`, the T1/2 in series [1] came out at 1.15 h; in series [2], 1.23 h. The hemolysis at 1 h, 1000 µM in series [3] was below 1%. The solubility result in series [4] was “Soluble”.
Taken in the same sequence, the figures for `Cc1cc(C)cc(C(=O)N[C@H](Cc2ccc(-c3ccccc3)cc2)C(=O)N[C@@H](Cc2c[nH]c3ccccc23)C(=O)O)c1` were 1.07 h, 1.15 h, below 1% and “Insoluble”.
Taken in the same sequence, the figures for `Cc1cc(C)cc(C(=O)N[C@H](Cc2ccc(-c3c(C(=O)O)noc3C)cc2)C(=O)N[C@@H](Cc2c[nH]c3ccccc23)C(=O)O)c1` were 1.18 h, 1.3 h, below 1% and “Soluble”.
Taken in the same sequence, the figures for `Cc1cc(C)cc(C(=O)N[C@H](Cc2ccc(-c3cncnc3)cc2)C(=O)N[C@@H](Cc2c[nH]c3ccccc23)C(=O)O)c1` were 1.28 h, 1.33 h, below 1% and “Soluble”.
Consider `Cc1cc(C)cc(C(=O)N(C)[C@H](Cc2ccccc2)C(=O)N[C@@H](Cc2c[nH]c3ccccc23)C(=O)O)c1`, for which the T1/2 in series [1] amounted to 1.08 h; in series [2], 1.23 h. For the same molecule, the hemolysis at 1 h, 1000 µM in series [3] is below 1%. In addition, in series [4], the solubility result was “Insoluble”.
